The results in this text go back to ChEMBL document CHEMBL3352192, “Evaluation of lignans from Heliopsis helianthoides var. scabra for their potential antimetastatic effects in the brain” (J Nat Prod, 2014).

Molecules are shown by their SMILES. The source made the active and inactive calls. The rule behind the calls is not given here.

Data set [1] deals with hCMEC/D3. Nature of the data set: Cytotoxicity against human CMEC/D3 cells at 1 to 10 uM after 8 hrs by EZ4U assay. The data set is classed as functional, cell-based. The gist of the method:
(§1)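 Confluent A2058, hCMEC/D3 and primary rat brain endothelial cells exposed 8 h to 10, 5, 2.5 or 1.25 μM compound. Media: serum-free MEM (A2058), serum-free EBM-2 (D3), DMEM/F12 + 5% PDS (RBEC). DMSO 0.1% (v/v) in all wells, vehicle controls. EZ4U mitochondrial dehydrogenase read-out after 45 min, OD 450 nm.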

For data set [2], the system named is A2058. Nature of the data set: Inhibition of adhesion of human A2058 cells to endothelial cells at 2 uM pretreated for 3 hrs before adhesion and during adhesion. The data set is classed as functional, cell-based. In a few lines:
(§2)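 Confluent hCMEC/D3 monolayers and A2058 cells were each pretreated 3 h with compound. Melanoma cells were labelled with Oregon Green 488 diacetate succinimidyl ester and added to the endothelium (10^5 or 5×10^4 cells/well) in serum-free medium containing the same compound for 80 min. After washing and EtOH−AcOH fixation, attached cells were imaged and counted. Results are % of control, means ± SD, n = 3.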

A short description of data set [3]: Cytotoxicity against RBEC at 1 to 10 uM after 8 hrs by EZ4U assay. The following applies: rat. In a few lines: as §1
Data set [4] relates to A2058. Nature of the data set: Cytotoxicity against human A2058 cells at 1 to 10 uM after 8 hrs by EZ4U assay. The data set is classed as functional, cell-based. In a few lines:
as §1

For data set [5], the species on record is Rattus norvegicus. Nature of the data set: Increase in integrity of RBEC at 5 uM after 2 hrs by ZO-1 staining method. The data set is classed as functional. The gist of the method:
(§3)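 Confluent RBECs or hCMEC/D3 cells, 2 h compound exposure (0.1% DMSO vehicle), then fixed in EtOH−AcOH 95:5 at −20 °C. Blocked with 3% BSA, rabbit anti-ZO-1 overnight, Cy3 goat anti-rabbit, Hoechst 33342 nuclei. Tight-junction staining at cell–cell contacts assessed by epifluorescence microscopy.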

The subject of data set [6] is hCMEC/D3. In words: Inhibition of migration of human CMEC/D3 cells after 24 hrs by wound-healing assay. The data set is classed as functional, cell-based. The gist of the method:
(§4)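 hCMEC/D3 cells on rat-tail collagen were grown to 100% confluency, scratched with a pipet tip, and washed with PBS. They were then treated in Leibovitz medium + 5% FBS and imaged by phase contrast for 24 h at 37 °C (10× objective). Migration is given as % of control over 24 h; means ± SD, n = 4.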

Data set [7] has as its system hCMEC/D3. In words: Inhibition of migration of human CMEC/D3 cells at 10 uM after 24 hrs by wound-healing assay. The data set is classed as functional, cell-based. In a few lines:
as §4

In data set [8] the test system is A2058. Nature of the data set: Inhibition of migration of human A2058 cells assessed as elongated shape with actin-rich protrusion at 5 uM using Alexa-488-labeled phalloidin by microscopy. The data set is classed as functional, cell-based. The gist of the method:
(§5)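 A2058 melanoma cells were treated 2 h with 5 μM compound. They were fixed in 4% HCHO, permeabilized with acetone at −20 °C for 10 min, blocked, and stained with Alexa488-phalloidin. Actin cytoskeleton and cell shape were examined by epifluorescence microscopy, with phase contrast images also taken.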

For data set [9], the system named is A2058. Nature of the data set: Inhibition of adhesion of human A2058 cells to endothelial cells at 10 uM pretreated for 3 hrs before adhesion and during adhesion. The data set is classed as functional, cell-based. In a few lines:
as §2

The test system of data set [10] is A2058. In words: Inhibition of migration of human A2058 cells assessed as elongated shape and longer protrusion at 5 uM by phase contrast microscopy. The data set is classed as functional, cell-based. The gist of the method: as §5
Data set [11] concerns A2058. Nature of the data set: Inhibition of migration of human A2058 cells assessed as cells with stress fibers at 5 uM using Alexa-488-labeled phalloidin by microscopy. The data set is classed as functional, cell-based. In a few lines:
as §5

Data set [12] relates to hCMEC/D3. Nature of the data set: Increase in integrity of human CMEC/D3 cells at 2 uM after 2 hrs by ZO-1 staining method. The data set is classed as functional, cell-based. The gist of the method: as §3
For data set [13], the system named is A2058. Nature of the data set: Inhibition of adhesion of human A2058 cells to endothelial cells at 2 uM pretreated to endothelial cells for 3 hrs before adhesion. The data set is classed as functional, cell-based. In a few lines:
(§6)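 Cell-type pretreatment adhesion: either hCMEC/D3 monolayers (2 μM) or A2058 cells (5 μM) were pretreated 3 h. Labelled melanoma cells were then allowed to attach for 80 min in serum-free medium without compound. Fixed, imaged and counted; % of untreated control, means ± SD, n = 3.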

The species entered for data set [14] is Rattus norvegicus. In words: Increase in transendothelial electrical resistance in RBEC at 5 uM after 2 hrs relative to control. The data set is classed as functional. In a few lines: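 Primary RBECs from 2-week-old rats were grown on collagen/fibronectin-coated Transwell filters. After confluence they got 550 nM hydrocortisone, 250 μM CPT-cAMP and 17.5 μM RO-201724, with astrocyte-conditioned medium. Once TEER plateaued (120−140 Ω·cm2), compound was added (0.1% DMSO) and TEER was followed automatically for 2 h. Expressed as % of untreated RBECs at 2 h; means ± SD, n = 3.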

Data set [15] concerns A2058. In words: Inhibition of adhesion of human A2058 cells to endothelial cells at 5 uM pretreated for 3 hrs before adhesion. The data set is classed as functional, cell-based. The gist of the method: as §6
The test system of data set [16] is A2058. Nature of the data set: Inhibition of migration of human A2058 cells assessed as filopodia at 5 uM using Alexa-488-labeled phalloidin by microscopy. The data set is classed as functional, cell-based. The gist of the method:
as §5

Data set [17] deals with A2058. In words: Inhibition of migration of human A2058 cells at 10 uM by wound-healing assay. The data set is classed as functional, cell-based. The gist of the method:
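A2058 confluent monolayer was scratched, and wound closure was tracked for 24 h at 2, 5 or 10 μM by phase contrast microscopy (10× objective). Migration is expressed as % of control cells migrated over 24 h; means ± SD, n = 4, ANOVA with Bonferroni.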

For data set [18], the system named is A2058. In words: Inhibition of migration of human A2058 cells assessed as expanded cells without large filopodia at 5 uM using Alexa-488-labeled phalloidin by microscopy. The data set is classed as functional, cell-based. In a few lines: as §5

Take `COCCCc1cc(OC)c2oc(-c3ccc4c(c3)OCO4)cc2c1`: the result in the data set with hCMEC/D3 [1] and in the data set with A2058 [4] was inactive. In the data set with A2058 [2], the inhibition entry is “inactive”. The Activity entry in [3] was “Non-toxic”.

Regarding `CC(=O)O[C@H](c1ccc2c(c1)OCO2)[C@H]1C(=O)OC[C@@H]1Cc1ccc2c(c1)OCO2`, the result in the data set with hCMEC/D3 [1] and with A2058 [4] was inactive. Further, the inhibition entry with A2058 [2] is “inactive”. Moreover, in data set [3], the Activity entry is on record as “Non-toxic”.

For `COC/C=C/c1cc(OC)c2oc(-c3ccc4c(c3)OCO4)cc2c1`, the outcome in the data set on hCMEC/D3 [1] and with A2058 [4] was inactive. Moreover, the inhibition result in the data set with A2058 [2] was “inactive”. In addition, the Activity entry in data set [3] is “Non-toxic”.

Turning to `O=C1OCc2c1cc1ccc3c(c1c2-c1ccc2c(c1)OCO2)OCO3` [HELIOXANTHIN], the result in the data set on hCMEC/D3 [1] and in the data set with A2058 [4] was inactive. Also, the inhibition entry in the data set on A2058 [2], in the data set on hCMEC/D3 [7], in the data set with A2058 [8], in the data set on A2058 [9], with A2058 [10] and in the data set on A2058 [11] was “Active” in each case. The inhibition result with A2058 [13] and in the data set on A2058 [16] was “Active” in each case. Also, the result in the data set listed under Rattus norvegicus [5] and in the data set with hCMEC/D3 [12] was Active. The inhibition result with hCMEC/D3 [6] is “Dose-dependent effect”. The Activity result is “Non-toxic” in data set [3] and 15% in the data set filed under Rattus norvegicus [14]. Further, the inhibition result with A2058 [15] is “inactive”.

For the compound `COC(=O)[C@H](Cc1ccc2c(c1)OCO2)[C@@H](Cc1ccc2c(c1)OCO2)C(=O)OC`, the outcome with hCMEC/D3 [1] and with A2058 [4] was inactive. The inhibition result in the data set with A2058 [2] is “inactive”. Further, in [3], the Activity result is given as “Non-toxic”.

Regarding `COC(=O)/C(=C/c1ccc2c(c1)OCO2)C(Cc1ccc2c(c1)OCO2)C(=O)OC` (stereo not given), the outcome in the data set on hCMEC/D3 [1] and in the data set with A2058 [4] was inactive. Further, the inhibition entry in the data set with A2058 [2] is “inactive”. The outcome in the data set listed under Rattus norvegicus [5], with hCMEC/D3 [12] and in the data set filed under Rattus norvegicus [14] was Active. Further, the inhibition result with A2058 [17], with hCMEC/D3 [7], in the data set on A2058 [9], in the data set on A2058 [10] and in the data set on A2058 [18] was “Active” throughout. Further, in the data set on hCMEC/D3 [6], the inhibition entry is “Dose-dependent effect”. For the same compound, the Activity result in data set [3] is on record as “Non-toxic”.
